Calls of active or inactive are those of the source. No cut-off for these calls is given here.
How the values were obtained:
[1] = molecular target: T1, 5-hydroxytryptamine receptor 3A (Rattus norvegicus, UniProt P35563); assay: Displacement of [3H]LY278584 from 5HT3 receptor in rat cortical homogenate
T1 sequence (P35563 whole entry): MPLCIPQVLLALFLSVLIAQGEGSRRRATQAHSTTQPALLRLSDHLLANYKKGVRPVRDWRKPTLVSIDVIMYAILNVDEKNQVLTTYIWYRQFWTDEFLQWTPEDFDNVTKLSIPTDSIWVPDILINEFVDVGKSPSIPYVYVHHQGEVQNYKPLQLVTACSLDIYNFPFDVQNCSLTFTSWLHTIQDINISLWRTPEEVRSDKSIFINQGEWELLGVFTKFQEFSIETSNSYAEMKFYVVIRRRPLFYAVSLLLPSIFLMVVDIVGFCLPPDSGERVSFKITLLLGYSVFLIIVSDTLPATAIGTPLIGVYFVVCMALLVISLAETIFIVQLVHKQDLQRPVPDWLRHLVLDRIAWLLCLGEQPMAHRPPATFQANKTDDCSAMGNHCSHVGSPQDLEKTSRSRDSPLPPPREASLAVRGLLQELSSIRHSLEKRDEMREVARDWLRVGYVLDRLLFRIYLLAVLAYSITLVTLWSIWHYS

[2] = molecular target: T2, 5-hydroxytryptamine receptor 1A (Rattus norvegicus, UniProt P19327); assay: Displacement of [3H]8-OHDPAT from 5HT1A receptor in rat hippocampus; assay type: tissue-based
T2 sequence (P19327 whole entry): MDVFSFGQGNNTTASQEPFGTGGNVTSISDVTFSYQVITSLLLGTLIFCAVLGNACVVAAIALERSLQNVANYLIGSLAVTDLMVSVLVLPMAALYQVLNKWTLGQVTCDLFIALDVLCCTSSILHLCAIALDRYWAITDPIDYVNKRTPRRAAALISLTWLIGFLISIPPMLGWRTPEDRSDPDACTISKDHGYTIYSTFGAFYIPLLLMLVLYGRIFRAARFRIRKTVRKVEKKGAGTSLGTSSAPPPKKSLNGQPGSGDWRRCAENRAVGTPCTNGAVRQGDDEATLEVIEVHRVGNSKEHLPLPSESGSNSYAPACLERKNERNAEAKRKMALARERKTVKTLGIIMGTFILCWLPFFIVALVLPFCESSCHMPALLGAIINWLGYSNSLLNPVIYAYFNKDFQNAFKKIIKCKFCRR

[3] = molecular target: 5-hydroxytryptamine receptor 2A (Rattus norvegicus, UniProt P14842); assay: Displacement of [3H]ketanserin from 5HT2A receptor in rat cortex
[4] = molecular target: 5-hydroxytryptamine receptor 4 (Cavia porcellus, UniProt O70528); assay: Displacement of [3H]GR-113808 from 5HT4 receptor in guinea pig striatum
[5] = molecular target: T3, Alpha-2A adrenergic receptor (Rattus norvegicus, UniProt P22909); assay: Displacement of [3H]RX821002 from adrenergic alpha2 receptor in rat cortex
T3 sequence (P22909 whole entry): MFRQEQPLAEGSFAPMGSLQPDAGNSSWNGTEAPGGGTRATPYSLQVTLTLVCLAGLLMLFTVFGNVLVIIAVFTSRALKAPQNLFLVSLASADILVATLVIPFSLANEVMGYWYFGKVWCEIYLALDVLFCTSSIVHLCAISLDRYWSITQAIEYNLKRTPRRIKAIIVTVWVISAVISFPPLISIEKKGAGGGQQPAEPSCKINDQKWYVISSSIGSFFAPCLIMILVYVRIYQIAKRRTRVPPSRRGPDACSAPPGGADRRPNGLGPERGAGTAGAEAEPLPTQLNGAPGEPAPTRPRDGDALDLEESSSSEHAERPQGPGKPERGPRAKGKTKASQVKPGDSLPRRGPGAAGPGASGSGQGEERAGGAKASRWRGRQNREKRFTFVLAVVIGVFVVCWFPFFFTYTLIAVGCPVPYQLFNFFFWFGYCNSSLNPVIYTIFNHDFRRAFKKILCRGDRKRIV

[6] = molecular target: D(1A) dopamine receptor (Rattus norvegicus, UniProt P18901); assay: Displacement of [3H]SCH-23390 from dopamine D1 receptor in rat striatum
[7] = molecular target: D(2) dopamine receptor (Rattus norvegicus, UniProt P61169); assay: Displacement of [3H]spiperone from dopamine D2 receptor in rat striatum
[8] = molecular target: Muscarinic acetylcholine receptor; assay: Displacement of [3H]QNB from muscarinic receptor in rat cortex
[9] = molecular target: T4, 5-hydroxytryptamine receptor 3A (Cavia porcellus) (UniProt O70212); assay: Agonist activity at 5HT3 receptor in guinea pig thoracic aorta assessed as positive contractility potency at 100 uM; assay type: functional, tissue-based
T4 sequence (whole entry): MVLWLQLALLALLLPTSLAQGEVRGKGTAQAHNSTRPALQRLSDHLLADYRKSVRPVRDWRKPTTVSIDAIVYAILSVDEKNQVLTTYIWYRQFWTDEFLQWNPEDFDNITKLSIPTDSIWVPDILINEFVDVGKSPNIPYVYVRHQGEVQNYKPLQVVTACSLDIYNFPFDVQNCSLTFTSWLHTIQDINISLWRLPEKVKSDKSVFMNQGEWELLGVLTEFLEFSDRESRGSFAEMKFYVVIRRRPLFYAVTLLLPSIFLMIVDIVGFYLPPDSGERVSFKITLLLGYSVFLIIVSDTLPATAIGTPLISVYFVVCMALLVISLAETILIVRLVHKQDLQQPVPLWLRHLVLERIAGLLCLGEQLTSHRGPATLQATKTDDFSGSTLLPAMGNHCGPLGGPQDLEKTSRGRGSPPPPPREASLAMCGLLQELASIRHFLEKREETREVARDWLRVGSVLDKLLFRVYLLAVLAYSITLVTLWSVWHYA
How it was run: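 Guinea pig aortic helicoidal strips in PSS at 35 °C, aerated, under 1 g resting force, washed every 20 min for 1 h. Compounds added cumulatively 0.1-100 µM (DMSO vehicle); isometric contraction recorded.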

Chain of 5-hydroxytryptamine receptor 2A (P14842 whole entry): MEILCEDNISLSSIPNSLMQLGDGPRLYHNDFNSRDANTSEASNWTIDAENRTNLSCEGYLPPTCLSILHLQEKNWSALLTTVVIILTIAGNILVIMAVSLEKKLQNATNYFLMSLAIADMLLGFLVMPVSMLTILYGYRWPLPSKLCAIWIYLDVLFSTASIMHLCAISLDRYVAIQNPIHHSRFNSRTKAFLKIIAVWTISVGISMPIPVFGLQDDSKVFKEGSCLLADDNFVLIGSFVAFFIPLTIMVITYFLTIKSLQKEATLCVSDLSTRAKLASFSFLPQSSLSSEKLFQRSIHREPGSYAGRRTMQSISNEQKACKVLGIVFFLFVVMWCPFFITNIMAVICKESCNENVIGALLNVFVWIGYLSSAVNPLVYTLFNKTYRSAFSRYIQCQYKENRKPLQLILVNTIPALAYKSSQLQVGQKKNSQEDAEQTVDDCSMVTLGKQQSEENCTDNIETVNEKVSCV
Chain of 5-hydroxytryptamine receptor 4 (O70528 whole entry): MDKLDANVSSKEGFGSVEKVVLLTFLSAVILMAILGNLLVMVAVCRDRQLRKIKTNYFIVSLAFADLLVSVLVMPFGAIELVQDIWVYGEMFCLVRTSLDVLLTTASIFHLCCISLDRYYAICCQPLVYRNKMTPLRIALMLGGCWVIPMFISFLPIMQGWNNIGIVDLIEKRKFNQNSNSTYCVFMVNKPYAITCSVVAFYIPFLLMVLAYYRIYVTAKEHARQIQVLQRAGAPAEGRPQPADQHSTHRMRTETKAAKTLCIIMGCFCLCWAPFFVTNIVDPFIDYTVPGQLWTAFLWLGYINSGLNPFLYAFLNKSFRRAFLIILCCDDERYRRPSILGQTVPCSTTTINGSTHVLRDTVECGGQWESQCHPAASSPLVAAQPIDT
Chain of D(2) dopamine receptor (P61169 whole entry): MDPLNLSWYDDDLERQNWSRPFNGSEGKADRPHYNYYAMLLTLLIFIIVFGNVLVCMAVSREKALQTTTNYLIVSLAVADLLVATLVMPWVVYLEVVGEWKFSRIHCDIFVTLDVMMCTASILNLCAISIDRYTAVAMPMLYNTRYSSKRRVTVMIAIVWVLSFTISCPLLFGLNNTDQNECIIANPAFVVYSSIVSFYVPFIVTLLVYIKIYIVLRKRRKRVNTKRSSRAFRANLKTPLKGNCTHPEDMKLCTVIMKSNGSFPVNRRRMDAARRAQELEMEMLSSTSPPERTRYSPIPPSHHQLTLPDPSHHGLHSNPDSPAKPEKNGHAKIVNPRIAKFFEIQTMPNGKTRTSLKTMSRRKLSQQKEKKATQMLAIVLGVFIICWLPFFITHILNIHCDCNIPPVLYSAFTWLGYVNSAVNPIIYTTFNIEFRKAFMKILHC
Chain of D(1A) dopamine receptor (P18901 whole entry): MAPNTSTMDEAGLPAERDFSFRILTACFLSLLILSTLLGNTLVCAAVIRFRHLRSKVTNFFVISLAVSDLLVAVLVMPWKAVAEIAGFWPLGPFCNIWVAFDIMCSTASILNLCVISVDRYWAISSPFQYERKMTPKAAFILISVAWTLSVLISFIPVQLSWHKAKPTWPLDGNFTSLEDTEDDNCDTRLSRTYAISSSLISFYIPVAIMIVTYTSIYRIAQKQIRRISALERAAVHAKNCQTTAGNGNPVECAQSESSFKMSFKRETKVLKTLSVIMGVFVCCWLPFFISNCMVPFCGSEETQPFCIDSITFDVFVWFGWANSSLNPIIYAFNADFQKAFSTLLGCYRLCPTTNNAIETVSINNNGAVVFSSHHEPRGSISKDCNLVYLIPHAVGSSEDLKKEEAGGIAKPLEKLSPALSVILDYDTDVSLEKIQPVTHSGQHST

Work on N[C@@H](CN1CCN(c2nc3cc(F)ccc3n3cccc23)CC1)C(=O)O yielded a Ki [1] of 0.0028 µM, a Ki [2] of 0.446 µM and a Ki [3] of 5.69 µM. For the same molecule, the Ki [4] was > 10 µM, the Ki [5] was > 10 µM and the Ki [6] was > 10 µM. The Ki [7] was > 10 µM, the Ki [8] was > 10 µM and the pD2 [9] was “inactive”.
N/C(CN1CCN(c2nc3cc(F)ccc3n3cccc23)CC1)=N\O was tested, and the Ki [1] was 0.0008 µM, the Ki [2] was > 10 µM and the Ki [3] was > 10 µM. The Ki [4] was > 10 µM, the Ki [5] was > 10 µM and the Ki [6] was > 10 µM. For the same molecule, the Ki [7] was > 10 µM, the Ki [8] was > 10 µM and the pD2 [9] was “inactive”.
